Source: ChEMBL document CHEMBL4354826, “Structure-Based Discovery of SD-36 as a Potent, Selective, and Efficacious PROTAC Degrader of STAT3 Protein” (J Med Chem, 2019)
Activity calls are given as the source filed them. No cut-off for these calls is given here.

What was measured:
[1] = target: T1, Signal transducer and activator of transcription 3 (Homo sapiens, UniProt P40763); assay: Binding affinity to STAT3 (unknown origin)
[2] = target: T2, Protein cereblon/Signal transducer and activator of transcription 3 (Homo sapiens, UniProt P40763+Q96SW2); assay: Protac activity at CRBN/STAT3 in human MOLM16 cells assessed as degradation of STAT3 incubated for 4 hrs by Western blot analysis; assay type: cell-based
In short: (§1)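 Molm-16 cells treated 4 h with serially diluted compound. Lysates immunoblotted (SDS–PAGE, PVDF, 5% blocker/TBST, chemiluminescence) for total STAT3 and pSTAT3 Y705. DC50 taken as the concentration reducing total STAT3 by 50%.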
Target sequence in this assay (P40763 whole entry): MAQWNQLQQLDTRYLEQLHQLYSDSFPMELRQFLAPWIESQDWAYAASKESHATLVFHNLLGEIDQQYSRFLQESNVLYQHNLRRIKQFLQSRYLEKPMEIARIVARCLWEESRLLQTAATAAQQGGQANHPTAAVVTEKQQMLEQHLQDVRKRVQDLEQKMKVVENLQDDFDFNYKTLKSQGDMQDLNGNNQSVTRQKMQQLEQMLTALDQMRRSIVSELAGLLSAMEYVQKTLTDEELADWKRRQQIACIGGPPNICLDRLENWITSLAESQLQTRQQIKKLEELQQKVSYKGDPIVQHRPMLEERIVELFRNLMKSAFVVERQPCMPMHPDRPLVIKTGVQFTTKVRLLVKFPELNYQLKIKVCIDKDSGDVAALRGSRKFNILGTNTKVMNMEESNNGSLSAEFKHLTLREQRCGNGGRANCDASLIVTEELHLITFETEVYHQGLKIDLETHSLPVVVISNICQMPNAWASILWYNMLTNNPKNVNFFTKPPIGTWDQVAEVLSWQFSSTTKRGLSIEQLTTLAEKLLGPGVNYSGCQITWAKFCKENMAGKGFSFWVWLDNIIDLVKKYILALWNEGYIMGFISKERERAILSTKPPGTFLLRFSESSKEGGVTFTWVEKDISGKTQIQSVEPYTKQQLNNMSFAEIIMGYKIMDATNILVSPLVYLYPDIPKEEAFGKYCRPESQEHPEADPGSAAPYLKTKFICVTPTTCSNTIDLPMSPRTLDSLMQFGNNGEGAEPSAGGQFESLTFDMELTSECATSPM
Target sequence in this assay (Q96SW2 whole entry): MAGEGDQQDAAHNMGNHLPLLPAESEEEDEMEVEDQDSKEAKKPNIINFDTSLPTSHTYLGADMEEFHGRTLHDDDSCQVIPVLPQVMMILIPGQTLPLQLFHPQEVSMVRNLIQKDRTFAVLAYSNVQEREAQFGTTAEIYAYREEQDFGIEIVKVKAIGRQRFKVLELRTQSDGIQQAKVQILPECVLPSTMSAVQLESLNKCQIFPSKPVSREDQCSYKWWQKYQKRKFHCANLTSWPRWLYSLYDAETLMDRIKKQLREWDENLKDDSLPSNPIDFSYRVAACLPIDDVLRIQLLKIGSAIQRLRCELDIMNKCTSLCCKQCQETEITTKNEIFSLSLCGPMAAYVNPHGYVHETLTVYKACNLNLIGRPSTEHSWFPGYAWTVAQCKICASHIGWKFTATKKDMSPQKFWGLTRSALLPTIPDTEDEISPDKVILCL

[3] = target: T2, Protein cereblon/Signal transducer and activator of transcription 3; assay: Protac activity at CRBN/STAT3 in human SUDHL1 cells assessed as degradation of STAT3 upto 5 uM incubated for 16 hrs by Western blot analysis; assay type: cell-based
[4] = target: T2, Protein cereblon/Signal transducer and activator of transcription 3; assay: Protac activity at CRBN/STAT3 in human SUDHL1 cells assessed as degradation of phosphorylated STAT3 Y705 upto 5 uM incubated for 16 hrs by Western blot analysis; assay type: cell-based
[5] = target: T2, Protein cereblon/Signal transducer and activator of transcription 3; assay: Protac activity at CRBN/STAT3 in human SUDHL1 cells assessed as degradation of STAT3 incubated for 16 hrs by Western blot analysis; assay type: cell-based
Target sequence in this assay (P40763 whole entry): as the sequence (P40763 whole entry) above
Target sequence in this assay (Q96SW2 whole entry): as the sequence (Q96SW2 whole entry) above

[6] = Antiproliferative activity against human MOLM16 cells assessed as reduction in cell viability incubated for 4 days by cell-titer glo luminescent assay; assay type: functional, cell-based; settings: MOLM16, 96 h
In short: (§2)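 Viability assay: cells incubated with serially diluted compounds for 4 days, viability read by CellTiter-Glo luminescence; IC50 from concentration–response.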

SU-DHL-1 = assay: Antiproliferative activity against human SUDHL1 cells assessed as reduction in cell viability incubated for 4 days by cell-titer glo luminescent assay; assay type: functional, cell-based; settings: SU-DHL-1, 96 h; in short: as §2
[7] = target: T1, Signal transducer and activator of transcription 3; assay: Binding affinity to recombinant human His/SUMO-tagged STAT3 (127 to 688 residues) expressed in Escherichia coli Rosetta (DE3) incubated for 1 hr by fluorescence polarization assay
[8] = target: T2, Protein cereblon/Signal transducer and activator of transcription 3; assay: Protac activity at CRBN/STAT3 in human MOLM16 cells assessed as degradation of STAT3 at 1 uM incubated for 4 hrs by Western blot analysis; assay type: cell-based; in short: as §1
[9] = target: T2, Protein cereblon/Signal transducer and activator of transcription 3; assay: Protac activity at CRBN/STAT3 in human MOLM16 cells assessed as degradation of phosphorylated STAT3 Y705 at 1 uM incubated for 4 hrs by Western blot analysis; assay type: cell-based; in short: as §1
[10] = target: T2, Protein cereblon/Signal transducer and activator of transcription 3; assay: Protac activity at CRBN/STAT3 in human SUDHL1 cells assessed as degradation of STAT3 upto 10 uM incubated for 16 hrs by Western blot analysis; assay type: cell-based
[11] = target: T2, Protein cereblon/Signal transducer and activator of transcription 3; assay: Protac activity at CRBN/STAT3 in human SUDHL1 cells assessed as degradation of phosphorylated STAT3 Y705 upto 10 uM incubated for 16 hrs by Western blot analysis; assay type: cell-based
[12] = target: T2, Protein cereblon/Signal transducer and activator of transcription 3; assay: Protac activity at CRBN/STAT3 in human MOLM16 cells assessed as degradation of STAT3 at 10 uM incubated for 4 hrs by Western blot analysis; assay type: cell-based
In short: (§3)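 Molm-16 cells treated 4 h with test compound at 0.01–10 μM, or control compounds at 10 μM. Lysates separated by SDS–PAGE, transferred to PVDF, blocked 1 h in 5% blocker/TBST, probed for each STAT protein, and detected by chemiluminescence.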

[13] = target: T3, Protein cereblon/Signal transducer and activator of transcription 1-alpha/beta (Homo sapiens) (UniProt P42224+Q96SW2); assay: Protac activity at CRBN/STAT1 in human MOLM16 cells assessed as degradation of STAT1 at 10 uM incubated for 4 hrs by Western blot analysis; assay type: cell-based; in short: as §3
[14] = target: T4, Protein cereblon/Signal transducer and activator of transcription 2 (Homo sapiens) (UniProt Q96SW2+P52630); assay: Protac activity at CRBN/STAT2 in human MOLM16 cells assessed as degradation of STAT2 at 10 uM incubated for 4 hrs by Western blot analysis; assay type: cell-based; in short: as §3
T4 sequence (P52630 whole entry, looked up): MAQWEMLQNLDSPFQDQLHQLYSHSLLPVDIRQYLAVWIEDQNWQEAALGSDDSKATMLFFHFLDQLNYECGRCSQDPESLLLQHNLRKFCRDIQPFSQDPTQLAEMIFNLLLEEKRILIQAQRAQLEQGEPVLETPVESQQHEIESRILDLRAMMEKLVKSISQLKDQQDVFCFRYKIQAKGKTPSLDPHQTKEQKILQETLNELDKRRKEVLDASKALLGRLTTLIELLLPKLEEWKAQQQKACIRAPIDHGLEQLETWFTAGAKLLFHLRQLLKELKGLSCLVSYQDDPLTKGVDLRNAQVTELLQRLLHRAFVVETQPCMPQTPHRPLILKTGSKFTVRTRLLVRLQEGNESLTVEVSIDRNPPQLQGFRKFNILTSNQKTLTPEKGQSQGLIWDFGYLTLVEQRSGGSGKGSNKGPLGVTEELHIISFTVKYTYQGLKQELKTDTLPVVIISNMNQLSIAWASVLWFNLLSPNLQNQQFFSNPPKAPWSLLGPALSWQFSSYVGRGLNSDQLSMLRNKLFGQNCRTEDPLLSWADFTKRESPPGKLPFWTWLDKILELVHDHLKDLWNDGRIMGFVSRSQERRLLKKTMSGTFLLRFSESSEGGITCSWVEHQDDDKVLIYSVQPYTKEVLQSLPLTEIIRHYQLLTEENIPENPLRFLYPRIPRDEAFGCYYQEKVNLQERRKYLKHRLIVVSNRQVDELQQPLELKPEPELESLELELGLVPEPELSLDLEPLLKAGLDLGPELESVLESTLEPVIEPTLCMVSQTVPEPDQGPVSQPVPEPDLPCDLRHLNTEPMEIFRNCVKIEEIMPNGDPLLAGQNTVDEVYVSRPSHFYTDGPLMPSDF
T4 sequence (Q96SW2 whole entry, looked up): as the sequence (Q96SW2 whole entry) above

[15] = target: T5, Protein cereblon/Signal transducer and activator of transcription 4 (Homo sapiens) (UniProt Q96SW2+Q14765); assay: Protac activity at CRBN/STAT4 in human MOLM16 cells assessed as degradation of STAT4 at 10 uM incubated for 4 hrs by Western blot analysis; assay type: cell-based; in short: as §3
T5 sequence (Q14765 whole entry, looked up): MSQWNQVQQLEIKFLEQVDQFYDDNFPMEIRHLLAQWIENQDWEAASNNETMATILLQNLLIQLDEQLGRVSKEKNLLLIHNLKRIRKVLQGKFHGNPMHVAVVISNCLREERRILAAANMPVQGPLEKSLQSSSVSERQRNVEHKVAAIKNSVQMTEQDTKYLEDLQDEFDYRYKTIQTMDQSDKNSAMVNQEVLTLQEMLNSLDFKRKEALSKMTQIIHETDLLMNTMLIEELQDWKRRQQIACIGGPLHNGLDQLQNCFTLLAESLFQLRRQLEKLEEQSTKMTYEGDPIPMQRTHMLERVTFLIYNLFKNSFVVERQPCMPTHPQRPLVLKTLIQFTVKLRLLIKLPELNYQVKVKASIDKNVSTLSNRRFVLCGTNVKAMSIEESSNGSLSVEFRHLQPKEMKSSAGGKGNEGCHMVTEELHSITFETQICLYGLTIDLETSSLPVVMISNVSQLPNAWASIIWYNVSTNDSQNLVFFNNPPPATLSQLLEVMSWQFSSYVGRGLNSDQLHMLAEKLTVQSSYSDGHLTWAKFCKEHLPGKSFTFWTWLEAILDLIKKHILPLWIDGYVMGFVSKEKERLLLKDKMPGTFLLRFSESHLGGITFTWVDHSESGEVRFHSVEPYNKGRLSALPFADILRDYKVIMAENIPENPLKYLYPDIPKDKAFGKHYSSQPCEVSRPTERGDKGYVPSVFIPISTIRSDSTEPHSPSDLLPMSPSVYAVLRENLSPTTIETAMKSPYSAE
T5 sequence (Q96SW2 whole entry, looked up): as the sequence (Q96SW2 whole entry) above

[16] = target: T6, Protein cereblon/Signal transducer and activator of transcription 5A (Homo sapiens) (UniProt P42229+Q96SW2); assay: Protac activity at CRBN/STAT5A in human MOLM16 cells assessed as degradation of STAT5A at 10 uM incubated for 4 hrs by Western blot analysis; assay type: cell-based; in short: as §3
T6 sequence (P42229 whole entry, looked up): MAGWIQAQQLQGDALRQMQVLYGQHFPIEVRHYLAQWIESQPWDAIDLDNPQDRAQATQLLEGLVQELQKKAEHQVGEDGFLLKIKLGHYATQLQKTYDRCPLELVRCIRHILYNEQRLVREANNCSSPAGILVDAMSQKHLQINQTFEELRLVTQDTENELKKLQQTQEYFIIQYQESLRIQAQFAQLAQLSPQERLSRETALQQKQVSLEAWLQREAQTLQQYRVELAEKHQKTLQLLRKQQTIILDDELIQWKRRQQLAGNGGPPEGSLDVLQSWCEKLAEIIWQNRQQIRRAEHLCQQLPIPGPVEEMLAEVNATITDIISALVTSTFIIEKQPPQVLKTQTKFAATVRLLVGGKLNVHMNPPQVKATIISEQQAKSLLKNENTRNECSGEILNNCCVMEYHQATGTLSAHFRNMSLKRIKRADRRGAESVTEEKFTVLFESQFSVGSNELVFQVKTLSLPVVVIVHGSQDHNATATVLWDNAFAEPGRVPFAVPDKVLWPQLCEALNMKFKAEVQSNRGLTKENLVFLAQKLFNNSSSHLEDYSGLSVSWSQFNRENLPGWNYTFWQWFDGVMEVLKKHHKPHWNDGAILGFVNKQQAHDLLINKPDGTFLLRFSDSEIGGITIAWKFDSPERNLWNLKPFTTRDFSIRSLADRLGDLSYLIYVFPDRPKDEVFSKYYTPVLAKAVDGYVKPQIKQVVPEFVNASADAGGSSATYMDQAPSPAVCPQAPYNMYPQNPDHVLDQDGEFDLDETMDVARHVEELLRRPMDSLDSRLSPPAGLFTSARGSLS
T6 sequence (Q96SW2 whole entry, looked up): as the sequence (Q96SW2 whole entry) above

[17] = target: T7, Protein cereblon/Signal transducer and activator of transcription 5B (Homo sapiens) (UniProt P51692+Q96SW2); assay: Protac activity at CRBN/STAT5B in human MOLM16 cells assessed as degradation of STAT5B at 10 uM incubated for 4 hrs by Western blot analysis; assay type: cell-based; in short: as §3
[18] = target: T8, Protein cereblon/Signal transducer and activator of transcription 6 (Homo sapiens) (UniProt P42226+Q96SW2); assay: Protac activity at CRBN/STAT6 in human MOLM16 cells assessed as degradation of STAT6 at 10 uM incubated for 4 hrs by Western blot analysis; assay type: cell-based; in short: as §3
[19] = target: T2, Protein cereblon/Signal transducer and activator of transcription 3; assay: Protac activity at CRBN/STAT3 in human SUDHL1 cells assessed as degradation of STAT3 at 10 uM incubated for 18 hrs by Western blot analysis; assay type: cell-based
In short: (§4)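 SU-DHL-1 cells treated 18 h with test compound at 0.01–10 μM, or control compounds at 10 μM. Lysates separated by SDS–PAGE, transferred to PVDF, blocked 1 h in 5% blocker/TBST, probed for each STAT protein, and detected by chemiluminescence.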

[20] = target: T3, Protein cereblon/Signal transducer and activator of transcription 1-alpha/beta (Homo sapiens); assay: Protac activity at CRBN/STAT1 in human SUDHL1 cells assessed as degradation of STAT1 at 10 uM incubated for 18 hrs by Western blot analysis; assay type: cell-based; in short: as §4
[21] = target: T4, Protein cereblon/Signal transducer and activator of transcription 2 (Homo sapiens); assay: Protac activity at CRBN/STAT2 in human SUDHL1 cells assessed as degradation of STAT2 at 10 uM incubated for 18 hrs by Western blot analysis; assay type: cell-based; in short: as §4
[22] = target: T5, Protein cereblon/Signal transducer and activator of transcription 4 (Homo sapiens); assay: Protac activity at CRBN/STAT4 in human SUDHL1 cells assessed as degradation of STAT4 at 10 uM incubated for 18 hrs by Western blot analysis; assay type: cell-based; in short: as §4
[23] = target: T6, Protein cereblon/Signal transducer and activator of transcription 5A (Homo sapiens); assay: Protac activity at CRBN/STAT5A in human SUDHL1 cells assessed as degradation of STAT5A at 10 uM incubated for 18 hrs by Western blot analysis; assay type: cell-based; in short: as §4
[24] = target: T7, Protein cereblon/Signal transducer and activator of transcription 5B (Homo sapiens); assay: Protac activity at CRBN/STAT5B in human SUDHL1 cells assessed as degradation of STAT5B at 10 uM incubated for 18 hrs by Western blot analysis; assay type: cell-based; in short: as §4
[25] = target: T8, Protein cereblon/Signal transducer and activator of transcription 6 (Homo sapiens); assay: Protac activity at CRBN/STAT6 in human SUDHL1 cells assessed as degradation of STAT6 at 10 uM incubated for 18 hrs by Western blot analysis; assay type: cell-based
In short: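 SU-DHL-1 cells exposed to compound over 0.01–10 μM, or controls at 10 μM, for 18 h. Lysates separated by SDS–PAGE and transferred to PVDF. Membranes blocked 1 h in 5% blocker/TBST, probed with primary then secondary antibodies, and developed by chemiluminescence for STAT1, STAT2, STAT4, STAT5A/B, STAT6 and STAT3.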

Mus musculus = assay: In vivo degradation of STAT3 in CD1 mouse at 25 mg/kg, iv measured upto 48 hrs by Western blot analysis; assay type: functional, organism-based
In short: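 Female CD-1 mice given a single intravenous dose in 10% PEG400 + 90% PBS, or vehicle. Euthanized at set time points. Spleen harvested and lysates immunoblotted for STAT3.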

[26] = target: T2, Protein cereblon/Signal transducer and activator of transcription 3; assay: Protac activity at CRBN/STAT3 in human MOLM16 cells assessed as degradation of STAT3 up to 10 uM incubated for 4 hrs by Western blot analysis; assay type: cell-based; in short: as §1

Compound	DC50 [2] [nM]	DC50 [5] [nM]	IC50 [6] [nM]	IC50 (SU-DHL-1) [nM]	Activity [10]	Activity [11]	Activity [12]	Activity [13]	Activity [14]	Activity [15]	Activity [16]	Activity [17]	Activity [18]	Activity [19]	Activity [20]	Activity [21]	Activity [22]	Activity [23]	Activity [24]	Activity [25]	also measured
NC(=O)CC[C@H](NC(=O)[C@@H]1CC[C@@H]2CCCC[C@H](NC(=O)c3cc4cc(CP(=O)(O)O)ccc4[nH]3)C(=O)N21)C(=O)NCc1ccccc1	–	–	–	–	–	–	–	–	–	–	–	–	–	–	–	–	–	–	–	–	Ki [1]: 761 nM
C/C(=C\C(=O)N[C@H]1CN(C(=O)CCCCCC#Cc2cccc3c2CN(C2CCC(=O)NC2=O)C3=O)CC[C@H]2CC[C@@H](C(=O)N[C@@H](CCC(N)=O)C(=O)NC(c3ccccc3)c3ccccc3)N2C1=O)c1ccc(C(F)(F)P(=O)(O)O)cc1 (stereo partly specified)	4450	> 10000	1250	> 10000	–	–	–	–	–	–	–	–	–	–	–	–	–	–	–	–	Activity [3]: inactive; Activity [4]: inactive
CC(=O)N1CC[C@H]2CC[C@@H](C(=O)N[C@@H](CCC(N)=O)C(=O)NC(c3ccccc3)c3ccccc3)N2C(=O)[C@@H](NC(=O)c2cc3cc(C(F)(F)P(=O)(O)O)ccc3[nH]2)C1	> 10000	> 10000	6450	> 10000	inactive	inactive	inactive	inactive	inactive	inactive	inactive	inactive	inactive	inactive	inactive	inactive	inactive	inactive	inactive	inactive	Ki [7]: 14 nM; Activity [8]: inactive; Activity [9]: inactive
NC(=O)CC[C@H](NC(=O)[C@@H]1CC[C@@H]2CCN(C(=O)NCCCCC#Cc3cccc4c3CN(C3CCC(=O)NC3=O)C4=O)C[C@H](NC(=O)c3cc4cc(C(F)(F)P(=O)(O)O)ccc4[nH]3)C(=O)N21)C(=O)NC(c1ccccc1)c1ccccc1 (stereo partly specified)	50	11	91	430	–	–	–	–	–	–	–	–	–	–	–	–	–	–	–	–	Activity (Mus musculus): Active
CN1C(=O)CCC(N2Cc3c(C#CCCCCCC(=O)N4CC[C@H]5CC[C@@H](C(=O)N[C@@H](CCC(N)=O)C(=O)NC(c6ccccc6)c6ccccc6)N5C(=O)[C@@H](NC(=O)c5cc6cc(C(F)(F)P(=O)(O)O)ccc6[nH]5)C4)cccc3C2=O)C1=O (stereo partly specified)	> 10000	> 10000	5210	> 10000	inactive	inactive	inactive	inactive	inactive	inactive	inactive	inactive	inactive	inactive	inactive	inactive	inactive	inactive	inactive	inactive	Activity [26]: 0%
